According to the EternaBench riboswitch data:

Tested on: MS2 coat protein
Assay: apparent Kd, MS2 coat protein; higher = weaker binding; RNA-MaP array; FMN 200 µM where present
In short: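 The apparent Kd is reported as the median of filtered per-cluster binding-curve fits. To get these curves, designs transcribed by stalled E. coli RNA polymerase on Illumina sequencing-chip clusters were titrated with SNAP-549-labelled MS2 coat protein from 0.7 or 1.5 nM, doubling to 3 µM. Titrations were run without and then with constant ligand in 100 mM Tris-HCl pH 7.5, 80 mM KCl, 4 mM MgCl2, BSA, DTT, yeast tRNA and Tween-20, and green signal was normalised to red-channel RNA signal and control-cluster median Fmax.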

[1] = designed as: OFF switch for flavin mononucleotide, no ligand
[2] = ligand present: flavin mononucleotide, designed as: OFF switch for flavin mononucleotide
[3] = designed as: ON switch for flavin mononucleotide, no ligand
[4] = ligand present: flavin mononucleotide, designed as: ON switch for flavin mononucleotide

Sequence	apparent Kd [1]	apparent Kd [2]	apparent Kd [3]	apparent Kd [4]
UCUACGCGAAUCAAGAUGGAUAGCACAUGAGGAUCACCCAUGUAGGAUAUGCUACACAAAGUGUAGCAGAAGGACAAGCGUAGA	26.5 nM	38.3 nM		
GGAUCGAAUGUGAGGAUAUGCAGGUCCUUGGAUCUGCAGAAGGCACAUGAGGAUCACCCAUGUGACCAAGAUCC	50 nM	548 nM		
CAUCCACAUGAGGAUCACCCAUGUGAGGAUAUGAUACUAUGUACUUCGGUACAUAGUAUCAGAAGGCACAGGUG	120 nM	37.4 nM		
UUUAUUAGUUAGAAGGCUUGAUGAAUUACAAUAGACAUGAGGAUCACCCAUGUGUAUUCAUGUCAAGAGGAUAUAGUCAUAUAU			13.7 nM	6.54 nM
UAUAUUAUUAUAGGAUAUGGAUAUGAUGCAUAUCCAGAAGGGUGAUUAUAAUAUUUUCUGUACAUGAGGAUCACCCAUGUUUAU			141 nM	41.6 nM
GUGUACGGAGGAUAUGUAUGGGCAGGCUGACCUGCAGCUUCACAUGAGGAUCACCCAUGUAGAAGGCUGUGCAC	12.1 nM	24.2 nM		
GGAUAGGACAGAGGAUAUACGUGCUAGACAUACUAGCAAAAUUUCCUCACAUGAGGAUCACCCAUGUAGAAGGCUGUCCUAUCG	18.7 nM	440 nM		
GCACGGAUGGUAGGAUAUCAUUGCGAUUAGCUAUGAGAAGGACCACAUGAGGAUCACCCAUGUCCUCUAAUUAGCCUUCCGUGC	179 nM	297 nM		
CUAAUUAGUCAGAAGGUGCUGCCGGAAUCAUAGCAAGGAUAUGACAUGAGGAUCACCCAUGUACAGAUCCUACAUAAAAUCAGG	5.73 nM	8.98 nM		
UCGUCCAUGUCAGGAUAUGGCGGUAAAGAAAGGCUAGAAGGGACAUGAGGAUCACCCAUGUGCUCUUACGUGCACGGGCUGCGC	6.47 nM	8.18 nM		
GCAAUAGCAUGAGGAUAUGUUGGAGUUUAGACAGCAGAAGGCAUGUCAUAAGACAUGAGGAUCACCCAUGUAAUUACAAUAGCA			32.7 nM	12.1 nM
GAGGAGGUAGGAUAUACGAUAAUAUAGGGUAGAUAUAUAACACAUGAGGAUCACCCAUGUAGAAGGACCAGGAG	34.4 nM	62.4 nM		
GUGGAGUAAGGAUAUACAUGAGGAUCACCCAUGUGAGGGUAUGAGAAGGGAAUGAGAGGUAGAAGGUACGAGGG	172 nM	107 nM		
GAAGGCUGGUAGAAGGAUCCUCACAUGAGGAUCACCCAUGUAACAGCGGAUAGGAUAUACCGUCUUUCACGUUGGUCUCCCUAA			370 nM	25.3 nM
ACAAGGCAUGUAGGAUAUCCAUUGCGUCGCGAUGGAGAAGGACAACACACAUGAGGAUCACCCAUGUGAUCACCCAUGUCGUGU	356 nM	418 nM		
GCGGUAAAGAUCCAUUUUUACAACAUGAGGAUCACCCAUGUGCAGGAUAUCGAAUGUUUUAUAUUCGAGAAGGGCAAUUACCGC	20.7 nM	57.5 nM		
UGUCGGAGCAGAGGAUAUACAUGAGGAUCACCCAUGUAAGAAAGUGAAGCCUGGAAACAGGCAAUGUAGAAGGCUGCUCCGACA	12.4 nM	86.3 nM		
AAGAAUAGAAAGAUUAAUAUGAAUACAUGAGGAUCACCCAUGUAGGAUAUGCAGCUGAAUCAGCUGCAGAAGGACAAAAUAAAU	9.15 nM	9.08 nM		
GUGCGAGCCACAGGAUAUCUACAGAUUUAUCGUAGAGAAGGGUGACCUCGUGCACCACAUGAGGAUCACCCAUGUAACUAGGCG			19.6 nM	36.3 nM
CGGGCAUAUCGAGGAUAUAAGUCUAGGACAUGAGGAUCACCCAUGUAUGUCUUAGAAGGCGAUAUGCCCAGCCUGUUACAGGCA			30 nM	6.01 nM
AGGCCGCUACGCCGGCUUCACGCACAGGAUAUGCAGUUACAUGAGGAUCACCCAUGUGGCCAUGUGCAGAAGGGUGGUUCGUUA			109 nM	24.5 nM
CCGGAAACGGGUAGCUGACAUGAGGAUCACCCAUGUGUAUCACAGGAUAUGGAUCCUAAUUGGAUCCAGAAGGGUGUCAGCUAC			1130 nM	105 nM
UGUCAAGCAGGAUAUGCACGUAAUAACAUGAGGAUCACCCAUGUGACCGAUUUAUAUUUUGCAGAAGGGCUUGUUU	79.7 nM	78.2 nM		
GGAGCCGGCACCGAGGAUAUUCAUAUUAAAACAUGAGGAUCACCCAUGUAGGCCAGAAGGCUUUGGGAGAAGGCGGAUCGGCUCG			604 nM	38.7 nM
UUAUAUAAUGUGAGGAUAUGCUGGUCGAGAGAUCAGCAGAAGGCACAUGAGGAUCACCCAUGUAGUAAAUUUUA	22.5 nM	25.9 nM		
GUGGUCAGACAUGAGGAUCACCCAUGUGGAAUAAAUAAGGUACAGGAUAUCUAAUAUAGGAUAUAAGAGAAGGGUAGGUUGGUG			75.4 nM	78.4 nM
GUAGCUACAUGAGGAUCACCCAUGUAGGAUAUCGCUAUUGUAAUCAUGAAACAUGAUUACAAUAGCGAGAAGGACAUGUGCUAC	20.9 nM	25.2 nM		
AGUCGGAGCAGAGGAUAUUACAUGAGGAUCACCCAUGUGGAAGAACCAAGCUGGAAACAGCAAUGUAAGAAGGCUGCUCCGACA	918 nM	430 nM		
